One data set has as its system Plasmodium falciparum. Description: Antimalarial activity against Plasmodium falciparum. It is filed as functional, organism-based. The method, boiled down:
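P. falciparum K1 (multidrug-resistant), asexual erythrocytic stage kept in continuous in vitro culture; microculture radioisotope method after Desjardins. EC50 is the concentration giving 50% reduction in parasite growth, measured as [3H]hypoxanthine uptake. Artemisinin and dihydroartemisinin served as standards.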

The subject of the next data set is BC. In words: Cytotoxicity against BC cells. Format: functional, cell-based. As to conditions: Homo sapiens. The essentials: (§1)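 Colorimetric cytotoxicity assay after Skehan on KB, BC and vero cell lines. Maximum concentration tested 130 µM. Ellipticine was the positive control. IC50 is reported in µM.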
Data set [1] is described as follows: Therapeutic index (TI) determined as IC50 of vero cells to that of EC50. Format: cell-based. As to conditions: plasmodium falciparum, read-out: TI.
A further data set deals with Vero. Description: Cytotoxicity against vero cells. It is filed as functional, cell-based. As to conditions: Chlorocebus sabaeus. The method, boiled down:
as §1

The nature of data set [2]: Cytotoxicity against KB cells. It is filed as functional, cell-based. As to conditions: Homo sapiens. The method, boiled down: as §1

A word on the EC50: it is the midpoint of the concentration-response curve. Read a low EC50 as a more potent agent. The term IC50 denotes the point on the concentration scale where inhibition reaches its midpoint. In the data set on Plasmodium falciparum, `CCCCCC[C@@H]1C(=O)O[C@@H]2O[C@]3(C)CC[C@H]4[C@H](C)CC[C@@H]1[C@@]24OO3` came in with a 50% effective concentration (EC50) of 13.8 nM. In addition, the IC50 with BC was found to be 6200 nM; in the data set on Vero it was 14000 nM; in data set [2], 6200 nM. In addition, the selectivity ratio in data set [1] came to 1.
Take `CC1CCC2C(CSCCCCSCC3C(=O)OC4OC5(C)CCC6C(C)CCC3C46OO5)C(=O)OC3OC4(C)CCC1C32OO4` (configuration not stated): in the data set with Plasmodium falciparum, a half-maximal effect (EC50) was put at 5.7 nM.
`CC1CCC2C(CSCCSCC3C(=O)OC4OC5(C)CCC6C(C)CCC3C46OO5)C(=O)OC3OC4(C)CCC1C32OO4` (configuration not stated) displayed a 50% effective concentration (EC50) with Plasmodium falciparum of 7.4 nM.
The compound `CC1CCC2C(CC3(Cc4cccc(F)c4)C(=O)OC4OC5(C)CCC6C(C)CCC3C46OO5)C(=O)OC3OC4(C)CCC1C32OO4` (configuration not stated) displayed an EC50 in the data set with Plasmodium falciparum of 2.1 nM. Besides, the 50% inhibitory concentration (IC50) with BC is 3500 nM; in the data set on Vero, 5500 nM; in data set [2] it was 4000 nM. Also, in data set [1], the selectivity ratio stood at 2.6.
On the same counts, the results for `CC1CCC2C(CCCCCCC3(CC4C(=O)OC5OC6(C)CCC7C(C)CCC4C57OO6)C(=O)OC4OC5(C)CCC6C(C)CCC3C46OO5)C(=O)OC3OC4(C)CCC1C32OO4` (configuration not stated) are 2.4 nM, 1200 nM, 6600 nM, 1700 nM and 2.8.
In the data set on Plasmodium falciparum, `C[C@@H]1CC[C@H]2[C@H](CCCCCCC[C@H]3C(=O)O[C@@H]4O[C@@]5(C)CC[C@H]6[C@H](C)CC[C@@H]3[C@@]46OO5)C(=O)O[C@@H]3O[C@@]4(C)CC[C@@H]1[C@]32OO4` came in with an EC50 of 0.91 nM. The half-maximal inhibitory concentration (IC50) came out at 360 nM in the data set with BC, 2800 nM with Vero and 760 nM in data set [2]. In addition, the selectivity ratio in data set [1] turned out to be 3.1.
Turning to `CC1CCC2C(CCCCCCCC3(CC4C(=O)OC5OC6(C)CCC7C(C)CCC4C57OO6)C(=O)OC4OC5(C)CCC6C(C)CCC3C46OO5)C(=O)OC3OC4(C)CCC1C32OO4` (configuration not stated), in the data set on Plasmodium falciparum, the EC50 was 3.1 nM. Moreover, the figures for the IC50 (in the data set on BC; in the data set on Vero; in data set [2]) were 2000 nM, 10000 nM and 2800 nM, respectively.
For the compound `C[C@@H]1CC[C@H]2[C@H](Cc3cccc(F)c3)C(=O)O[C@@H]3O[C@]4(C)CC[C@@H]1[C@]32OO4`, in the data set on Plasmodium falciparum, the EC50 was 18.2 nM. The IC50 in the data set on BC is 41000 nM; with Vero, more than 130000 nM; in data set [2] it was 44000 nM. Further, the selectivity ratio in data set [1] came out at 7.1.
For `CCCCCC[C@H]1C(=O)O[C@@H]2O[C@]3(C)CC[C@H]4[C@H](C)CC[C@@H]1[C@@]24OO3` the same measures were 12.9 nM, 5700 nM, 16000 nM, 6200 nM and 1.2.
For `CCN(CC)C(=S)SC(CC1C(=O)O[C@@H]2O[C@]3(C)CC[C@H]4[C@H](C)CC[C@@H]1C24OO3)SC(=S)N(CC)CC` (some centres not stated) the same measures were 1.9 nM, 2400 nM, 6600 nM, 2500 nM and 3.5.
`CC1CCC2C(CC3(Cc4ccc(F)cc4)C(=O)OC4OC5(C)CCC6C(C)CCC3C46OO5)C(=O)OC3OC4(C)CCC1C32OO4` (configuration not stated) returned an EC50 in the data set on Plasmodium falciparum of 2.3 nM. For the same compound, the IC50 with BC stood at 7400 nM; with Vero it was 1100 nM; in data set [2] it was 7700 nM. The selectivity ratio in data set [1] stood at 4.8.
For `CCCCC[C@@H]1C(=O)O[C@@H]2O[C@]3(C)CC[C@H]4[C@H](C)CC[C@@H]1[C@@]24OO3` the same measures were 11.7 nM, 11000 nM, 19000 nM, 11000 nM and 1.6.
`C[C@@H]1CC[C@H]2[C@@H](CCCCc3ccccc3)C(=O)O[C@@H]3O[C@]4(C)CC[C@@H]1[C@]32OO4` came in with an EC50 in the data set with Plasmodium falciparum of 8.4 nM. In addition, the IC50 with BC worked out at 14000 nM; in the data set on Vero, 16000 nM; in data set [2], 11000 nM. Besides, the selectivity ratio in data set [1] amounted to 1.9.
On the same counts, the results for `CC1CCC2C(CC3(CCCCCCC4(CC5C(=O)OC6OC7(C)CCC8C(C)CCC5C68OO7)C(=O)OC5OC6(C)CCC7C(C)CCC4C57OO6)C(=O)OC4OC5(C)CCC6C(C)CCC3C46OO5)C(=O)OC3OC4(C)CCC1C32OO4` (configuration not stated) are 5.8 nM, 2800 nM, 9200 nM, 2000 nM and 1.6.
Compound `CCCCCC1(CC2C(=O)OC3OC4(C)CCC5C(C)CCC2C35OO4)C(=O)OC2OC3(C)CCC4C(C)CCC1C24OO3` (configuration not stated) had an EC50 with Plasmodium falciparum of 3.9 nM. The IC50 came to 36000 nM with BC, 63000 nM in the data set on Vero and 23000 nM in data set [2]. Also, the selectivity ratio in data set [1] came out at 1.6.
`CC1CCC2C(CSCCCSCC3C(=O)OC4OC5(C)CCC6C(C)CCC3C46OO5)C(=O)OC3OC4(C)CCC1C32OO4` (configuration not stated) yielded an EC50 in the data set with Plasmodium falciparum of 13 nM.
On to `C[C@@H]1CCC2[C@H](CCCCCC[C@@H]3C(=O)O[C@@H]4O[C@@]5(C)CC[C@H]6[C@H](C)CCC3[C@@]46OO5)C(=O)O[C@@H]3O[C@]4(C)CC[C@@H]1C23OO4` (some centres not stated), for which, in the data set on Plasmodium falciparum, the EC50 is 1.4 nM. For the same compound, the values for the IC50 (in the data set on BC; in the data set with Vero; in data set [2]) were 1600 nM, 10000 nM and 2300 nM, respectively. For the same compound, the selectivity ratio in data set [1] was determined as 7.1.
In turn, `CC1CCC2C(CC3(CCCCc4ccccc4)C(=O)OC4OC5(C)CCC6C(C)CCC3C46OO5)C(=O)OC3OC4(C)CCC1C32OO4` (configuration not stated) displayed an EC50 in the data set with Plasmodium falciparum of 3.4 nM. The IC50 in the data set with BC stood at 1200 nM; in the data set with Vero it was 2400 nM; in data set [2], 5700 nM. Also, the selectivity ratio in data set [1] was 7.1.
For `C[C@@H]1CCC2[C@H](CCCCCC[C@H]3C(=O)O[C@@H]4O[C@@]5(C)CC[C@H]6[C@H](C)CCC3[C@@]46OO5)C(=O)O[C@@H]3O[C@]4(C)CC[C@@H]1C23OO4` (some centres not stated) the same measures were 10.5 nM, 1600 nM, 10000 nM, 1800 nM and 9.5.
With `C[C@@H]1CC[C@H]2[C@H](Cc3ccc(F)cc3)C(=O)O[C@@H]3O[C@]4(C)CC[C@@H]1[C@]32OO4`, in the data set on Plasmodium falciparum, the EC50 worked out at 12.9 nM. Besides, the IC50 turned out to be 41000 nM in the data set on BC, 120000 nM in the data set on Vero and 35000 nM in data set [2]. Moreover, the selectivity ratio in data set [1] was found to be 9.3.
In the case of `C[C@@H]1CC[C@H]2C(C[C@]3(C)C(=O)O[C@@H]4O[C@]5(C)CC[C@H]6[C@H](C)CC[C@@H]3[C@@]46OO5)C(=O)O[C@@H]3O[C@]4(C)CC[C@@H]1C32OO4` (some centres not stated), a half-maximal response in the data set with Plasmodium falciparum (EC50) required 1 nM. Besides, the IC50 in the data set on BC stood at 13000 nM; in the data set on Vero it was 89000 nM; in data set [2], 23000 nM. Besides, in data set [1], the selectivity ratio was 8.9.
As to `C[C@@H]1CC[C@H]2[C@H](CCCCCCC[C@@H]3C(=O)O[C@@H]4O[C@@]5(C)CC[C@H]6[C@H](C)CC[C@@H]3[C@@]46OO5)C(=O)O[C@@H]3O[C@@]4(C)CC[C@@H]1[C@]32OO4`, the response in the data set with Plasmodium falciparum was half-maximal at 1.1 nM (EC50). Also, the IC50 in the data set on BC came out at 1100 nM; in the data set with Vero, 4900 nM; in data set [2], 1100 nM.
As to `CC1CCC2C(CSCCCCCSCC3C(=O)OC4OC5(C)CCC6C(C)CCC3C46OO5)C(=O)OC3OC4(C)CCC1C32OO4` (configuration not stated), the EC50 with Plasmodium falciparum was 12 nM.

These data come from ChEMBL document CHEMBL1134326, “C-16 artemisinin derivatives and their antimalarial and cytotoxic activities: syntheses of artemisinin monomers, dimers, trimers, and tetramers by nucleophilic additions to artemisitene” (J Med Chem, 2001).
